Test results reported in ChEMBL document CHEMBL1144849, “Latrunculin A and its C-17-O-carbamates inhibit prostate tumor cell invasion and HIF-1 activation in breast tumor cells” (J Nat Prod, 2008).
The source made the active and inactive calls. The calls are words filed in the database; no cut-off is given here.

Assays:
PC-3M [1] = assay: Antimetastatic activity in human PC3M cells expressing calcitonin assessed as decreased cell disaggregation by spheroid disaggregation assay; assay type: functional, cell-based
Procedure, shortened: (§1)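 Spheroids grown from PC-3M-CT+ single-cell suspension (5×10^4/mL, serum-free RPMI 1640) on low-attachment plates rocked at 37 °C for 2 days, reaching 150–300 μm (~4×10^4 cells). One spheroid per ECM-coated well in serum-free medium, t=0 set at 1 h after plating. Photographed, cultured 48 h at 37 °C, fixed, Diff-Quik stained, migration diameter measured by micrometer minus initial diameter. Reported as percent increase in surface area.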

PC-3M [2] = assay: Antimetastatic activity in human PC3M cells expressing calcitonin assessed as decreased cell migration by spheroid disaggregation assay; assay type: functional, cell-based; procedure, shortened: as §1
[3] = biological target: T1, Hypoxia inducible factors; HIF-1-alpha, HIF-2-alpha (Homo sapiens, UniProt Q16665+Q99814); assay: Inhibition of hypoxia-induced HIF1 activation in human T47D cells at 30 uM by cell based reporter gene assay
Procedure, shortened: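 Transfected T47D luciferase reporter assay. Compound-treated cells exposed to hypoxia (5% CO2/1% O2/94% N2), normoxia, or 10 μM 1,10-phenanthroline as hypoxia mimetic, then luciferase activity read. Constitutive pGL3 control reporter run alongside.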

T47D = assay: Cell viability in human T47D cells at 30 uM by SRB method; assay type: functional
Procedure, shortened: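 T47D cells in DMEM/F12 with 10% FCS plated at 30,000/well and left overnight at 37 °C. Compound added, 30 min preincubation, then 16 h (or 48 h) treatment at 37 °C, hypoxic (1% O2) or normoxic.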

PC-3M [4] = assay: Antimetastatic activity in human PC3M cells expressing calcitonin assessed as shrinkage of actin fibers at 50 nM by Matrigel barrier assay; assay type: functional, cell-based
PC-3M [5] = assay: Antimetastatic activity in human PC3M cells expressing calcitonin assessed as inhibition calcitonin-induced invasion at 100 nM by Matrigel barrier assay; assay type: functional, cell-based
Procedure, shortened: (§2)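 PC-3M-CT+ cells serum-starved 24 h, then 25×10³ cells seeded in the upper insert of Matrigel invasion chambers. Lower chamber held 90% basal RPMI plus 10% conditioned medium from cells expressing active Gαs. After 24 h, non-invaders were removed and the insert underside stained with Diff Quick. Cells counted in ≥6 fields at 100×, corrected for growth rate. Triplicate, repeated twice, mean ± SEM.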

PC-3M [6] = assay: Antimetastatic activity in human PC3M cells expressing calcitonin assessed as inhibition of invasion at 100 nM by Matrigel barrier assay; assay type: functional, cell-based; procedure, shortened: as §2
PC-3M [7] = assay: Antimetastatic activity in human PC3M cells expressing calcitonin assessed as inhibition calcitonin-induced reorganization of actin fibers at 50 nM by Matrigel barrier assay; assay type: functional, cell-based
[8] = Cytotoxicity against human PC3M cells; assay type: functional, PC-3M
[9] = Antimetastatic activity in human PC3M cells expressing calcitonin assessed as decreased cell disaggregation at 500 nM by spheroid disaggregation assay relative to control; assay type: functional, PC-3M
Procedure, shortened: (§3)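 Single PC-3M-CT+ spheroids (150–300 μm, ~4×10⁴ cells, grown 2 days on a rocking shaker in serum-free RPMI) placed on ECM-coated wells in serum-free medium. t = 0 set 1 h after plating. Cultured 48 h at 37 °C, then fixed and Diff-Quik stained. Migration diameter measured by micrometer minus initial spheroid diameter. Reported as average percent increase in surface area.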

[10] = Antimetastatic activity in human PC3M cells expressing calcitonin assessed as decreased cell migration at 500 nM by spheroid disintegration assay relative to control; assay type: functional, PC-3M; procedure, shortened: as §3
[11] = biological target: T1, Hypoxia inducible factors; HIF-1-alpha, HIF-2-alpha; assay: Inhibition of hypoxia-induced HIF1 activation in human T47D cells by cell based reporter gene assay
Procedure, shortened: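 T47D cells transfected with an HIF-1 luciferase reporter, treated with compound and exposed to hypoxia (5% CO₂/1% O₂/94% N₂) versus normoxia (5% CO₂/95% air). Luciferase activity measured.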

[12] = biological target: T1, Hypoxia inducible factors; HIF-1-alpha, HIF-2-alpha; assay: Inhibition of 1,10-phenanthroline-induced HIF1 activation in human T47D cells by cell based reporter gene assay
Procedure, shortened: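 T47D cells transfected with an HIF-1 luciferase reporter, treated with compound and stimulated with 10 μM 1,10-phenanthroline as a hypoxia mimetic. Luciferase activity measured.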

Compound	inhibition [3] [%]	Activity (PC-3M [1])	Activity (PC-3M [2])	Activity (T47D) [%]	Activity (PC-3M [4])	Activity (PC-3M [5])	Activity (PC-3M [6])	Activity (PC-3M [7])	Activity [8] [nM]	Fold change [9]	Fold change [10]	IC50 [11] [µM]	IC50 [12] [µM]
C/C1=C/C(=O)O[C@@H]2C[C@@H](CC[C@H](C)/C=C\C=C\CC1)O[C@@](OC(=O)NCCBr)([C@@H]1CSC(=O)N1)C2	< 50	inactive	inactive	<20	–	–	–	–	–	–	–	–	–
C/C1=C/C(=O)O[C@@H]2C[C@@H](CC[C@H](C)/C=C\C=C\CC1)O[C@@](OC(=O)Nc1ccccc1)([C@@H]1CSC(=O)N1)C2	< 50	Dose-dependent effect	Dose-dependent effect	<20	–	–	–	–	–	–	–	–	–
C/C1=C/C(=O)O[C@@H]2C[C@@H](CC[C@H](C)/C=C\C=C\CC1)O[C@@](O)([C@@H]1CSC(=O)N1)C2 [LATRUNCULIN A]	–	–	–	<20	Active	Active	Active	Active	500	3	3	6.7	25
C/C1=C/C(=O)O[C@@H]2C[C@@H](CC[C@H](C)/C=C\C=C\CC1)O[C@@](OC(=O)NCc1ccccc1)([C@@H]1CSC(=O)N1)C2	–	Dose-dependent effect	Dose-dependent effect	<20	–	–	–	–	–	–	–	29	–

Now from value to compound, other results behind:

inhibition [3] [%]	Compound	Activity (PC-3M [1])	Activity (PC-3M [2])	Activity (T47D) [%]	Activity (PC-3M [4])	Activity (PC-3M [5])	Activity (PC-3M [6])	Activity (PC-3M [7])	Activity [8] [nM]	Fold change [9]	Fold change [10]	IC50 [11] [µM]	IC50 [12] [µM]
< 50	C/C1=C/C(=O)O[C@@H]2C[C@@H](CC[C@H](C)/C=C\C=C\CC1)O[C@@](OC(=O)NCCCCl)([C@@H]1CSC(=O)N1)C2	Dose-dependent effect	Dose-dependent effect	<20	–	–	–	–	–	–	–	–	–
< 50	C/C1=C/C(=O)O[C@@H]2C[C@@H](CC[C@H](C)/C=C\C=C\CC1)O[C@@](OC(=O)NCCCl)([C@@H]1CSC(=O)N1)C2	inactive	inactive	<20	–	–	–	–	–	–	–	–	–
